From ChEMBL document CHEMBL2069284, “Synthesis and selective anticancer activity of steroidal glycoconjugates” (Eur J Med Chem, 2012)

Assays:
[1] = Cytotoxicity against human ViBo cells assessed as LDH release at antiproliferative IC50 after 24 hrs; format: cell-based
Procedure, shortened: (§1)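 Membrane damage was measured as LDH released into the culture supernatant 24 h after treatment; Triton X-100 lysis served as the total-lysis reference and DMSO as the vehicle control. For HeLa, CaSki and ViBo, 7500 cells/well were seeded and the medium was replaced after 24 h before treatment. Data are mean ± SD of three independent experiments in triplicate, analyzed by ANOVA with Tukey's test.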

[2] = Cytotoxicity against human lymphocytes assessed as LDH release at antiproliferative IC50 after 24 hrs; format: cell-based; conditions: lymphocyte; procedure, shortened: as §1
HeLa [3] = test: Cytotoxicity against human HeLa cells assessed as LDH release at antiproliferative IC50 after 24 hrs; format: cell-based; procedure, shortened: as §1
[4] = (§2) Antiproliferative activity against human ViBo cells after 24 hrs by crystal violet staining-based method; format: functional, cell-based
Procedure, shortened: (§3)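 Cells were cultured in RPMI-1640 with 5% newborn calf serum and benzylpenicillin at 37 °C, 5% CO2, and used in exponential growth. Cells were seeded at 7500/well, grown 24 h, then exposed to a concentration range. Controls received 1% DMSO vehicle. After 24 h, growth was read by crystal violet staining as absorbance at 590 nm, and IC50 was derived.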

ViBo = test: as §2; format: functional, cell-based; procedure, shortened: as §3
Ca-Ski [5] = test: Antiproliferative activity against human CaSki cells after 24 hrs by crystal violet staining-based method; format: functional, cell-based; procedure, shortened: as §3
HeLa [6] = test: Antiproliferative activity against human HeLa cells after 24 hrs by crystal violet staining-based method; format: functional, cell-based; procedure, shortened: as §3
PBMC = test: Antiproliferative activity against PHA-stimulated and CFSE-labeled human PBMC assessed as proliferation of enriched lymphocyte population at antiproliferative IC50 after 72 hrs by flow cytometric analysis (reference value: 90.13%); format: cell-based
Procedure, shortened: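 Enriched lymphocytes from a normal blood donor were obtained by removing cells adherent after 1 h at 37 °C, 5% CO2, then resuspended in RPMI-1640 at 1 × 10⁶ cells/mL. Cells were CFSE-labeled for 15 min at room temperature in the dark, PHA-stimulated and/or treated, and plated at 2 × 10⁵ cells/well with five replicates. After 72 h at 37 °C, cells were PBS-washed, fixed in 1% formaldehyde, and analyzed by flow cytometry (≥20,000 events).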

Ca-Ski [7] = test: Cytotoxicity against human CaSki cells assessed as LDH release at antiproliferative IC50 after 24 hrs; format: cell-based; procedure, shortened: as §1

SMILES | Activity [1] | Activity [2] | Activity (HeLa [3]) | IC50 [4] | inhibition (ViBo) | IC50 (Ca-Ski [5]) | inhibition (Ca-Ski [5]) | IC50 (HeLa [6]) | inhibition (HeLa [6]) | Activity (PBMC) | Activity (Ca-Ski [7])
CC(=O)N[C@H]1[C@H](O[C@H]2CC[C@@]3(C)[C@@H](CC[C@@H]4[C@@H]3CC(=O)[C@]3(C)[C@@H]5[C@H](C[C@@H]43)O[C@]3(CC[C@@H](C)CO3)[C@H]5C)C2)O[C@H](CO)[C@@H](O)[C@@H]1O | Non-toxic | Non-toxic | Non-toxic | > 142 µM | Dose-dependent effect | 136 µM | Dose-dependent effect | 129 µM | Dose-dependent effect | 75.59% | Non-toxic
C[C@@H]1CC[C@@]2(OC1)O[C@H]1C[C@H]3[C@@H]4CC=C5C[C@@H](O[C@@H]6O[C@H](CO)[C@@H](O)[C@H](O)[C@H]6N)CC[C@]5(C)[C@H]4CC[C@]3(C)[C@H]1[C@@H]2C.Cl | Non-toxic | Non-toxic | Non-toxic | 82 µM | Dose-dependent effect | 41 µM | Dose-dependent effect | 41 µM | Dose-dependent effect | 78.76% | Non-toxic
CC(=O)N[C@H]1[C@H](O[C@H]2CC[C@@]3(C)C(=CC[C@H]4[C@@H]5C[C@@H]6O[C@]7(CC[C@@H](C)CO7)[C@@H](C)[C@@H]6[C@@]5(C)CC[C@@H]43)C2)O[C@H](CO)[C@@H](O)[C@@H]1O | Non-toxic | Non-toxic | Non-toxic | 81 µM | Dose-dependent effect | 80 µM | Dose-dependent effect | 81 µM | Dose-dependent effect | 72.58% | Non-toxic
